In ChEMBL document CHEMBL1629465, “Efficient synthesis of novel 1,2,4-triazole fused acyclic and 21-28 membered macrocyclic and/or lariat macrocyclic oxaazathia crown compounds with potential antimicrobial activity” (2010):

system: Pseudomonas aeruginosa; experiment: Antimicrobial activity against Pseudomonas aeruginosa RCMB 102002 at 5 mg/ml by agar diffusion technique; format: functional; conditions: read-out: DIZ
Procedure, shortened: (§1)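 Agar well diffusion. Test compounds and reference standard drugs were diluted to 5.0, 2.5 and 1.0 mg/mL and applied to 0.6 cm wells. Inhibition zone beyond the control was scored as 0 (no inhibition), + (0.1–0.5 cm), ++ (0.6–1.0 cm) or +++ (1.0–1.5 cm).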

**Q.** Which zone of inhibition at 5000 µg/mL does the source give for `Oc1ccccc1/C=N\n1c(SCCSc2nnc(-c3cccnc3)n2/N=C\c2ccccc2O)nnc1-c1cccnc1` here?
**A.** The zone of inhibition at 5000 µg/mL was 0 mm.

system: Staphylococcus aureus; experiment: Antimicrobial activity against Staphylococcus aureus RCMB 106001 at 2.5 mg/ml by agar diffusion technique; format: functional; conditions: read-out: DIZ; procedure, shortened: as §1

**Q.** `Oc1ccccc1/C=N\n1c(SCCSc2nnc(-c3cccnc3)n2/N=C\c2ccccc2O)nnc1-c1cccnc1` was tested. Which zone of inhibition at 2500 µg/mL did it give?
**A.** Its zone of inhibition at 2500 µg/mL is 0 mm.

system: Candida albicans; experiment: Antimicrobial activity against Candida albicans RCMB 005003 at 1 mg/ml by agar diffusion technique; format: functional; conditions: read-out: DIZ; procedure, shortened: as §1

**Q.** `Oc1ccccc1/C=N\n1c(SCCSc2nnc(-c3cccnc3)n2/N=C\c2ccccc2O)nnc1-c1cccnc1` was tested. Which zone of inhibition at 1000 µg/mL did it give?
**A.** The zone of inhibition at 1000 µg/mL was 0 mm.

system: Syncephalastrum racemosum; experiment: Antimicrobial activity against Syncephalastrum racemosum RCMB 016001 at 2.5 mg/ml by agar diffusion technique; format: functional; conditions: read-out: DIZ; procedure, shortened: as §1

**Q.** `Oc1ccccc1/C=N\n1c(SCCSc2nnc(-c3cccnc3)n2/N=C\c2ccccc2O)nnc1-c1cccnc1` was tested. Which zone of inhibition at 2500 µg/mL did it give?
**A.** The zone of inhibition at 2500 µg/mL was 1 mm.

system: Escherichia coli; experiment: Antimicrobial activity against Escherichia coli RCMB 103001 at 1 mg/ml by agar diffusion technique; format: functional; conditions: read-out: DIZ; procedure, shortened: as §1

**Q.** With `Oc1ccccc1/C=N\n1c(SCCSc2nnc(-c3cccnc3)n2/N=C\c2ccccc2O)nnc1-c1cccnc1` as the molecule, how does the zone of inhibition at 1000 µg/mL read?
**A.** Its zone of inhibition at 1000 µg/mL is 0 mm.

system: Staphylococcus aureus; experiment: Antimicrobial activity against Staphylococcus aureus RCMB 106001 at 5 mg/ml by agar diffusion technique; format: functional; conditions: read-out: DIZ; procedure, shortened: as §1

**Q.** With `Oc1ccccc1/C=N\n1c(SCCSc2nnc(-c3cccnc3)n2/N=C\c2ccccc2O)nnc1-c1cccnc1` as the molecule, how does the zone of inhibition at 5000 µg/mL read?
**A.** The zone of inhibition at 5000 µg/mL was 0 mm.

system: Penicillium italicum; experiment: Antimicrobial activity against Penicillium italicum RCMB 001018 at 1 mg/ml by agar diffusion technique; format: functional; conditions: read-out: DIZ; procedure, shortened: as §1

**Q.** With `Oc1ccccc1/C=N\n1c(SCCSc2nnc(-c3cccnc3)n2/N=C\c2ccccc2O)nnc1-c1cccnc1` as the molecule, how does the zone of inhibition at 1000 µg/mL read?
**A.** Its zone of inhibition at 1000 µg/mL is 0 mm.

system: Syncephalastrum racemosum; experiment: Antimicrobial activity against Syncephalastrum racemosum RCMB 016001 at 1 mg/ml by agar diffusion technique; format: functional; conditions: read-out: DIZ; procedure, shortened: as §1

**Q.** For `Oc1ccccc1/C=N\n1c(SCCSc2nnc(-c3cccnc3)n2/N=C\c2ccccc2O)nnc1-c1cccnc1`, which zone of inhibition at 1000 µg/mL is on record?
**A.** The zone of inhibition at 1000 µg/mL was 0 mm.

system: Staphylococcus aureus; experiment: Antimicrobial activity against Staphylococcus aureus RCMB 106001 at 1 mg/ml by agar diffusion technique; format: functional; conditions: read-out: DIZ; procedure, shortened: as §1

**Q.** With `Oc1ccccc1/C=N\n1c(SCCSc2nnc(-c3cccnc3)n2/N=C\c2ccccc2O)nnc1-c1cccnc1` as the molecule, how does the zone of inhibition at 1000 µg/mL read?
**A.** The zone of inhibition at 1000 µg/mL was 0 mm.

system: Syncephalastrum racemosum; experiment: Antimicrobial activity against Syncephalastrum racemosum RCMB 016001 at 5 mg/ml by agar diffusion technique; format: functional; conditions: read-out: DIZ; procedure, shortened: as §1

**Q.** For `Oc1ccccc1/C=N\n1c(SCCSc2nnc(-c3cccnc3)n2/N=C\c2ccccc2O)nnc1-c1cccnc1`, which zone of inhibition at 5000 µg/mL is on record?
**A.** Its zone of inhibition at 5000 µg/mL is 1 mm.

system: Bacillus subtilis; experiment: Antimicrobial activity against Bacillus subtilis RCMB 101001 at 5 mg/ml by agar diffusion technique; format: functional; conditions: read-out: DIZ; procedure, shortened: as §1

**Q.** How did the zone of inhibition at 5000 µg/mL turn out when `Oc1ccccc1/C=N\n1c(SCCSc2nnc(-c3cccnc3)n2/N=C\c2ccccc2O)nnc1-c1cccnc1` was run?
**A.** The zone of inhibition at 5000 µg/mL was 1 mm.

system: Penicillium italicum; experiment: Antimicrobial activity against Penicillium italicum RCMB 001018 at 5 mg/ml by agar diffusion technique; format: functional; conditions: read-out: DIZ; procedure, shortened: as §1

**Q.** `Oc1ccccc1/C=N\n1c(SCCSc2nnc(-c3cccnc3)n2/N=C\c2ccccc2O)nnc1-c1cccnc1` was tested. Which zone of inhibition at 5000 µg/mL did it give?
**A.** The zone of inhibition at 5000 µg/mL was 1 mm.

system: Escherichia coli; experiment: Antimicrobial activity against Escherichia coli RCMB 103001 at 2.5 mg/ml by agar diffusion technique; format: functional; conditions: read-out: DIZ; procedure, shortened: as §1

**Q.** Which zone of inhibition at 2500 µg/mL does the source give for `Oc1ccccc1/C=N\n1c(SCCSc2nnc(-c3cccnc3)n2/N=C\c2ccccc2O)nnc1-c1cccnc1` here?
**A.** The zone of inhibition at 2500 µg/mL was 0 mm.

system: Aspergillus fumigatus; experiment: Antimicrobial activity against Aspergillus fumigatus RCMB 002008 at 1 mg/ml by agar diffusion technique; format: functional; conditions: read-out: DIZ; procedure, shortened: as §1

**Q.** Which zone of inhibition at 1000 µg/mL does the source give for `Oc1ccccc1/C=N\n1c(SCCSc2nnc(-c3cccnc3)n2/N=C\c2ccccc2O)nnc1-c1cccnc1` here?
**A.** Its zone of inhibition at 1000 µg/mL is 0 mm.

system: Bacillus subtilis; experiment: Antimicrobial activity against Bacillus subtilis RCMB 101001 at 1 mg/ml by agar diffusion technique; format: functional; conditions: read-out: DIZ; procedure, shortened: as §1

**Q.** For `Oc1ccccc1/C=N\n1c(SCCSc2nnc(-c3cccnc3)n2/N=C\c2ccccc2O)nnc1-c1cccnc1`, which zone of inhibition at 1000 µg/mL is on record?
**A.** The zone of inhibition at 1000 µg/mL was 0 mm.

system: Pseudomonas aeruginosa; experiment: Antimicrobial activity against Pseudomonas aeruginosa RCMB 102002 at 2.5 mg/ml by agar diffusion technique; format: functional; conditions: read-out: DIZ; procedure, shortened: as §1

**Q.** Which zone of inhibition at 2500 µg/mL does the source give for `Oc1ccccc1/C=N\n1c(SCCSc2nnc(-c3cccnc3)n2/N=C\c2ccccc2O)nnc1-c1cccnc1` here?
**A.** The zone of inhibition at 2500 µg/mL was 0 mm.

system: Escherichia coli; experiment: Antimicrobial activity against Escherichia coli RCMB 103001 at 5 mg/ml by agar diffusion technique; format: functional; conditions: read-out: DIZ; procedure, shortened: as §1

**Q.** How did the zone of inhibition at 5000 µg/mL turn out when `Oc1ccccc1/C=N\n1c(SCCSc2nnc(-c3cccnc3)n2/N=C\c2ccccc2O)nnc1-c1cccnc1` was run?
**A.** The zone of inhibition at 5000 µg/mL was 0 mm.

system: Candida albicans; experiment: Antimicrobial activity against Candida albicans RCMB 005003 at 2.5 mg/ml by agar diffusion technique; format: functional; conditions: read-out: DIZ; procedure, shortened: as §1

**Q.** With `Oc1ccccc1/C=N\n1c(SCCSc2nnc(-c3cccnc3)n2/N=C\c2ccccc2O)nnc1-c1cccnc1` as the molecule, how does the zone of inhibition at 2500 µg/mL read?
**A.** The zone of inhibition at 2500 µg/mL was 0 mm.

system: Candida albicans; experiment: Antimicrobial activity against Candida albicans RCMB 005003 at 5 mg/ml by agar diffusion technique; format: functional; conditions: read-out: DIZ; procedure, shortened: as §1

**Q.** With `Oc1ccccc1/C=N\n1c(SCCSc2nnc(-c3cccnc3)n2/N=C\c2ccccc2O)nnc1-c1cccnc1` as the molecule, how does the zone of inhibition at 5000 µg/mL read?
**A.** The zone of inhibition at 5000 µg/mL was 0 mm.

system: Bacillus subtilis; experiment: Antimicrobial activity against Bacillus subtilis RCMB 101001 at 2.5 mg/ml by agar diffusion technique; format: functional; conditions: read-out: DIZ; procedure, shortened: as §1

**Q.** How did the zone of inhibition at 2500 µg/mL turn out when `Oc1ccccc1/C=N\n1c(SCCSc2nnc(-c3cccnc3)n2/N=C\c2ccccc2O)nnc1-c1cccnc1` was run?
**A.** The zone of inhibition at 2500 µg/mL was 0 mm.

system: Penicillium italicum; experiment: Antimicrobial activity against Penicillium italicum RCMB 001018 at 2.5 mg/ml by agar diffusion technique; format: functional; conditions: read-out: DIZ; procedure, shortened: as §1

**Q.** For `Oc1ccccc1/C=N\n1c(SCCSc2nnc(-c3cccnc3)n2/N=C\c2ccccc2O)nnc1-c1cccnc1`, which zone of inhibition at 2500 µg/mL is on record?
**A.** Its zone of inhibition at 2500 µg/mL is 0 mm.

system: Aspergillus fumigatus; experiment: Antimicrobial activity against Aspergillus fumigatus RCMB 002008 at 2.5 mg/ml by agar diffusion technique; format: functional; conditions: read-out: DIZ; procedure, shortened: as §1

**Q.** Which zone of inhibition at 2500 µg/mL does the source give for `Oc1ccccc1/C=N\n1c(SCCSc2nnc(-c3cccnc3)n2/N=C\c2ccccc2O)nnc1-c1cccnc1` here?
**A.** The zone of inhibition at 2500 µg/mL was 0 mm.

system: Aspergillus fumigatus; experiment: Antimicrobial activity against Aspergillus fumigatus RCMB 002008 at 5 mg/ml by agar diffusion technique; format: functional; conditions: read-out: DIZ; procedure, shortened: as §1

**Q.** Which zone of inhibition at 5000 µg/mL does the source give for `Oc1ccccc1/C=N\n1c(SCCSc2nnc(-c3cccnc3)n2/N=C\c2ccccc2O)nnc1-c1cccnc1` here?
**A.** Its zone of inhibition at 5000 µg/mL is 0 mm.

system: Pseudomonas aeruginosa; experiment: Antimicrobial activity against Pseudomonas aeruginosa RCMB 102002 at 1 mg/ml by agar diffusion technique; format: functional; conditions: read-out: DIZ; procedure, shortened: as §1

**Q.** `Oc1ccccc1/C=N\n1c(SCCSc2nnc(-c3cccnc3)n2/N=C\c2ccccc2O)nnc1-c1cccnc1` was tested. Which zone of inhibition at 1000 µg/mL did it give?
**A.** Its zone of inhibition at 1000 µg/mL is 0 mm.
